Data on 24 molecules can be found in ChEMBL document CHEMBL3779817, “Investigations on the 4-Quinolone-3-carboxylic Acid Motif. 7. Synthesis and Pharmacological Evaluation of 4-Quinolone-3-carboxamides and 4-Hydroxy-2-quinolone-3-carboxamides as High Affinity Cannabinoid Receptor 2 (CB2R) Ligands with Improved Aqueous Solubility” (J Med Chem, 2016).

A word on the EC50: it is the midpoint of the concentration-response curve. What is called IC50 is the concentration at which inhibition is half-maximal.

Values after ≈ are worked out from the molar mass of the structure shown.

The target in series [1] is Cannabinoid receptor 1 (Homo sapiens) (UniProt P21554). Conditions: HEK293.
Sequence of Cannabinoid receptor 1 (Homo sapiens) (P21554 whole entry, the tested form may be a part): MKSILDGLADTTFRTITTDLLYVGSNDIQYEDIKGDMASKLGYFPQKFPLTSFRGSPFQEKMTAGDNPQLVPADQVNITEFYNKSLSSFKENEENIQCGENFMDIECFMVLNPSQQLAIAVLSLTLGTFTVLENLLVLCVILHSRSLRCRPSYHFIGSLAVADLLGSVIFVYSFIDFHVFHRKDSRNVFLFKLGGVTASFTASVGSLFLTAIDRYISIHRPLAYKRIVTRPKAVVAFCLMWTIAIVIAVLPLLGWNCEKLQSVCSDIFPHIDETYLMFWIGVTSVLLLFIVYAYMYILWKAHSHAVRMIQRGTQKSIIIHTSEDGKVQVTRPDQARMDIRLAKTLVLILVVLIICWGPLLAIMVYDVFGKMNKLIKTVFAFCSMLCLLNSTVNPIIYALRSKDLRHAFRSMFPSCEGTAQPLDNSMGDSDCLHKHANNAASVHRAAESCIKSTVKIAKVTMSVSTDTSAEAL
In series [2] the target is T1, Cannabinoid receptor 2 (Homo sapiens, UniProt P34972). Kind of series: Inverse agonist activity at recombinant human CB2 receptor expressed in CHO-K1 cells assessed as increase in […]-induced cAMP production by luminescence assay relative to AM630. Format: functional, cell-based. Summed up: (§1)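 CHO-K1 cells overexpressing human CB2, 30000 per well, left overnight at 37 °C, 5% CO2, then given compound dose–response with NKH477 (3× solution of 25 μM) to stimulate adenylate cyclase. cAMP read by enzyme-fragment-complementation chemiluminescence; response normalised to NKH477 alone as 100%. Mean ± SEM of two independent experiments in triplicate.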
T1 sequence (P34972 whole entry, the tested form may be a part): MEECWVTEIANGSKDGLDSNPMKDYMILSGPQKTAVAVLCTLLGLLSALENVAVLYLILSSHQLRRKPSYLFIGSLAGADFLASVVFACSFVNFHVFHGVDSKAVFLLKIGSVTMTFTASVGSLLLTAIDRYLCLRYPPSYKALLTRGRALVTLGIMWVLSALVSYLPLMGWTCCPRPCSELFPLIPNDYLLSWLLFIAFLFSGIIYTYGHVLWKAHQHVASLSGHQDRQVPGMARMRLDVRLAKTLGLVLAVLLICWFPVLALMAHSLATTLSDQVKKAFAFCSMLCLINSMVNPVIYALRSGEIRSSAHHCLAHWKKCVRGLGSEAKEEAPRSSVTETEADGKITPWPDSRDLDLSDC

Series [3] can be described thus: Kinetic solubility in DMSO solution at pH 1.0 after 2 hrs by HPLC-UV analysis. Format: physicochemical. The conditions noted are these: read-out: Kinetic_solubility.
For series [4], the target named is T1, Cannabinoid receptor 2. Kind of series: Inverse agonist activity at recombinant human CB2 receptor expressed in CHO-K1 cells assessed as increase in […]-induced cAMP production by luminescence assay. Format: functional, cell-based. Summed up: as §1
Series [5] in a line: Kinetic solubility in DMSO solution at pH 7.4 after 2 hrs by HPLC-UV analysis. Conditions: for solubility kinetic at 2 h: DMSO solution, pH 7.4, read-out: Kinetic_solubility; for log(Kinetic_solubility): pH 7.4, 2 h. Format: physicochemical.
The target in series [6] is T1, Cannabinoid receptor 2. Kind of series: Displacement of [3H]-CP-55940 from human recombinant CB2 receptor expressed in HEK293 cells after 90 mins by Competition binding assay. Format: cell-based. (Loss of bound radioactivity is the signal in a displacement assay; it reports binding, not function.)
Series [7] can be described thus: Cytotoxicity against mouse NIH/3T3 cells assessed as cell viability after 24 hrs by neutral red uptake test. In kind it is cell-based. Conditions: NIH3T3, 24 h.
The species entered for series [8] is Homo sapiens. In words: Selectivity index, ratio of Ki for recombinant human CB1 receptor to Ki for recombinant human CB2 receptor.

On to `CCCCCn1c(=O)c(C(=O)NC23CC4CC(CC(C4)C2)C3)c(O)c2ccc(F)cc21`, for which the Kieq amounted to 1280 nM in series [1] and 0.93 nM in series [6]. In addition, the Efficacy in series [2] is below 50%. For the same molecule, the figures for the solubility kinetic at 2 h in series [3] and in series [5] were 0.17 µg/mL (≈ 0.399 µM) and 1.5 µg/mL (≈ 3.52 µM), respectively. Also, the EC50 in series [4] came to 0.0179 µM. In series [5], the “log(Kinetic_solubility)” value is -5.45. The IC50 was found to be 0.0035 µM in series [6] and 19 µM in series [7]. The Ratio Ki in series [8] was found to be 1380.

Turning to `CCCCCn1cc(C(=O)NC23CC4CC(CC(C4)C2)C3)c(=O)c2cc(C(C)C)c(F)cc21`, in series [7], the IC50 was 9 µM.

For the molecule `O=C(NC12CC3CC(CC(C3)C1)C2)c1cn(CCN2CCS(=O)(=O)CC2)c2cc(F)ccc2c1=O`, the Kieq in series [1] is 1900 nM; in series [6], 246 nM. For the same molecule, the Ratio Ki in series [8] was 8.

For `COc1ccc(CNC(=O)c2c(O)c3cc(-c4cccs4)ccc3n(CCCCO)c2=O)cc1`, the Kieq in series [1] was above 10000 nM; in series [6], 2240 nM. Moreover, the Ratio Ki in series [8] was above 4.

For `CCCCCn1cc(C(=O)NC23CC4CC(CC(C4)C2)C3)c(=O)c2ccc(F)cc21`, the Kieq in series [1] is 30.5 nM; in series [6] it was 0.8 nM. Besides, the solubility kinetic at 2 h in series [3] was found to be 0.05 µg/mL (≈ 0.122 µM); in series [5], 0.014 µg/mL (≈ 0.0341 µM). In series [5], the “log(Kinetic_solubility)” value is -7.47. In series [7], the IC50 was determined as 74 µM. The Ratio Ki in series [8] was determined as 38.

`CCCCCn1c2c(c(O)c(C(=O)NC34CC5CC(CC(C5)C3)C4)c1=O)CCCC2`: in series [3], the solubility kinetic at 2 h was found to be 0.1 µg/mL (≈ 0.242 µM). In addition, in series [5], the solubility kinetic at 2 h amounted to 1.3 µg/mL (≈ 3.15 µM) and the “log(Kinetic_solubility)” value is -5.5. In addition, the half-inhibitory concentration (IC50) in series [7] is 15 µM.

On to `CCCCCn1c(=O)c(C(=O)NC23CC4CC(CC(C4)C2)C3)c(O)c2cc(C(C)C)c(F)cc21`, for which the Kieq in series [1] is above 10000 nM; in series [6], 66.4 nM. In series [7], the IC50 was 13 µM. The Ratio Ki in series [8] was above 150.

Turning to `CC(C)c1cc2c(=O)c(C(=O)NC34CC5CC(CC(C5)C3)C4)cn(CCN(C)C)c2cc1F`, the Kieq is 717 nM in series [1] and 11.4 nM in series [6]. In addition, the solubility kinetic at 2 h in series [3] was determined as 35.5 µg/mL (≈ 78.3 µM); in series [5], 12.1 µg/mL (≈ 26.7 µM). The “log(Kinetic_solubility)” value in series [5] was -4.57. The Ratio Ki in series [8] was determined as 63.

Regarding `COCCOCn1cc(C(=O)NC23CC4CC(CC(C4)C2)C3)c(=O)c2ccc(F)cc21`, the results for the Kieq in series [1] and in series [6] were above 10000 nM and 56 nM, respectively. Further, in series [8], the Ratio Ki was above 177.

With `CCCCCn1c(=O)c(C(=O)NC23CC4CC(CC(C4)C2)C3)cc2cc(C(C)C)ccc21`, the IC50 in series [7] stood at 92 µM.

For `O=C(NCC1CCCCC1)c1c(O)c2ccccc2n(CCCCO)c1=O`, the values for the Kieq in series [1] and in series [6] were 829 nM and 41.3 nM, respectively. Moreover, the Ratio Ki in series [8] is 20.

In turn, `Cc1ccc(Cn2nc(C(=O)N[C@@H]3C(C)(C)[C@@H]4CC[C@@]3(C)C4)cc2-c2ccc(Cl)c(C)c2)cc1` returned a Kieq in series [1] above 2820 nM.

For the molecule `O=C(NCc1ccc(F)cc1)c1c(O)c2cc(-c3ccco3)ccc2n(CCCCO)c1=O`, the Kieq in series [1] is 1580 nM; in series [6], 253 nM. Also, in series [8], the Ratio Ki worked out at 6.

`CCCCCn1cc(C(=O)NC23CC4CC(CC(C4)C2)C3)c(=O)c2ccc(Sc3ccccc3)cc21`: the Kieq in series [1] is 5.3 nM; in series [6] it was 1.6 nM. Also, the Ratio Ki in series [8] was 3.3.

For the molecule `CCCCCn1cc(C(=O)NC23CC4CC(CC(C4)C2)C3)c(=O)c2cc(-c3ccccc3)ccc21`, the Kieq in series [1] is above 10000 nM; in series [6], 3.8 nM. Besides, the Ratio Ki in series [8] is above 2660.

For the molecule `CC(C)c1ccc2c(c1)c(=O)c(C(=O)NC13CC4CC(CC(C4)C1)C3)cn2CCN(C)C`, the Kieq is above 10000 nM in series [1] and 146 nM in series [6]. The figures for the solubility kinetic at 2 h in series [3] and in series [5] were 31.5 µg/mL (≈ 72.3 µM) and 4.5 µg/mL (≈ 10.3 µM), respectively. For the same molecule, the “log(Kinetic_solubility)” value in series [5] was -4.99. In addition, the IC50 in series [7] was 5 µM. The Ratio Ki in series [8] is above 68.

`CCCCCn1cc(C(=O)NC23CC4CC(CC(C4)C2)C3)c(=O)c2cc(C(C)C)ccc21`: the solubility kinetic at 2 h in series [3] is 0.21 µg/mL (≈ 0.483 µM). In addition, in series [5], the solubility kinetic at 2 h is 1 µg/mL (≈ 2.3 µM) and the “log(Kinetic_solubility)” value is recorded as -5.64. The IC50 in series [7] amounted to 14 µM.

Turning to `CCCCCn1cc(C(=O)NC23CC4CC(CC(C4)C2)C3)c(=O)c2ccccc21`, the Kieq was determined as 42.1 nM in series [1] and 4.7 nM in series [6]. Besides, the Ratio Ki in series [8] stood at 9.

For `COCCOCn1cc(C(=O)NC23CC4CC(CC(C4)C2)C3)c(=O)c2cc(C(C)C)ccc21`, the results for the Kieq in series [1] and in series [6] were above 10000 nM and 480 nM, respectively. Moreover, the Ratio Ki in series [8] was above 20.

As for `CC(C)c1ccc2c(c1)c(=O)c(C(=O)NC13CC4CC(CC(C4)C1)C3)cn2CCN1CCS(=O)(=O)CC1`, the results for the Kieq in series [1] and in series [6] were above 10000 nM and 1930 nM, respectively. Further, the Ratio Ki in series [8] was above 5.

`CN(C)CCn1cc(C(=O)NC23CC4CC(CC(C4)C2)C3)c(=O)c2ccc(F)cc21`: the Kieq in series [1] was determined as 501 nM; in series [6], 60 nM. The solubility kinetic at 2 h in series [3] was determined as 170 µg/mL (≈ 414 µM); in series [5], 5.6 µg/mL (≈ 13.6 µM). In addition, the “log(Kinetic_solubility)” value in series [5] is recorded as -4.87. Also, the IC50 in series [7] was determined as 15 µM. Besides, the Ratio Ki in series [8] was found to be 8.

Turning to `CCCCCn1c(=O)c(C(=O)NC23CC4CC(CC(C4)C2)C3)c(O)c2ccccc21`, in series [2], the Efficacy is below 50%. In addition, the figures for the solubility kinetic at 2 h in series [3] and in series [5] were 0.23 µg/mL (≈ 0.563 µM) and 1.4 µg/mL (≈ 3.43 µM), respectively. Also, the EC50 in series [4] was determined as 0.0024 µM. In series [5], the “log(Kinetic_solubility)” value is given as -5.47. The IC50 in series [6] came out at 0.002 µM; in series [7], 74 µM.

In the case of `CCCCCn1c(=O)c(C(=O)NCc2ccc(OC)cc2)c(O)c2cc(-c3cccs3)ccc21`, the figures for the Kieq in series [1] and in series [6] were 159 nM and 19.7 nM, respectively. Besides, the Ratio Ki in series [8] stood at 8.

In the case of `CCCCCn1c(=O)c(C(=O)NC23CC4CC(CC(C4)C2)C3)c(O)c2cc(C(C)C)ccc21`, the Kieq was determined as 1240 nM in series [1] and 0.53 nM in series [6]. Further, the Efficacy in series [2] was below 50%. In addition, the solubility kinetic at 2 h in series [3] was 0.02 µg/mL (≈ 0.0444 µM); in series [5], 1.9 µg/mL (≈ 4.22 µM). In addition, in series [4], the EC50 amounted to 0.0026 µM. Moreover, in series [5], the “log(Kinetic_solubility)” value is reported as -5.38. For the same molecule, the IC50 in series [6] came out at 0.0037 µM; in series [7] it was 13 µM. In addition, the Ratio Ki in series [8] was found to be 2350.
